From PubChem
M1 antag: antagonists of rat M1 muscarinic receptor; P08482; CHO-M1 cells, Fluo-4 calcium, ACh EC80 antagonist mode; active compounds read low; B-score at 10 µM; hit rate 3.4% among 64,000;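 active means calcium fluorescence response, raw or row-and-column corrected B-score, differing from the plate sample mean either way at a set confidence level, mostly lower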
Hsp90 block: displaces geldanamycin probe from tumor Hsp90. P07900. NCI-N417 lysate Hsp90, Cy3B-geldanamycin FP displacement. inhibition, % at 30 µM. hit rate 0.35% among 64,000. AID 429;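 active means inhibition above 50%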;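 further: 0% = tracer plus lysate wells and 100% = tracer alone without lysate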
tolC growth inh: E. coli tolC mutant growth inhibition; growth inhibition, % at 10 µM (by protocol); AID 573; hit rate 2.2% among 65,000; E. coli BW25113 tolC mutant growth, OD615;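 active means growth inhibition at or above a cutoff equal to the mean over every tested compound plus 3 SD, cut at about 60% in these data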;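 further: growth measured after 20 h incubation at 37 °C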
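Assay system: tolC-deleted E. coli BW25113. Medium: kanamycin-containing LB broth (50 µg/mL). Dosing: 10 µM final, single dose. Timing: bacterial growth with compound for 20 h at 37 °C. Detection: A615 absorbance measurement. Read-out basis: growth inhibition in percent.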
E coli WT exp: E. coli BW25113 growth inhibition, expanded screen; growth inhibition, % at 100 µM; OD600 absorbance; hit rate 0.15% among 98,000;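 active means growth inhibition above about 50% at one test dose, limit read from the data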;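 further: growth measured after 20 h incubation at 37 °C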
M1 ag: agonists of M1 muscarinic receptor. hit rate 3% among 64,000. B-score at 10 µM. CHO-M1 cells, Fluo-4 calcium fluorescence, agonist mode; active compounds read high;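 active means fluorescence rise, raw or as B-score row- and column-corrected plate score, outside the 99.7% band of its plate's samples, either direction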
BAP1 inh: human BAP1 deubiquitinase inhibition; recombinant BAP1, Ub-AMC hydrolysis fluorescence kinetic; active compounds read low; calls only at 20 µM; hit rate 0.48% among 72,000; AID 436;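 active means activity remaining at or below 50% of control, provided the compound also passes the data quality filters; inactive means the rest, including low values that fail the filters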;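 further: 100% = DMSO wells rate and 0% = substrate alone blank rate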
* = called active by the depositor; i = inactive; / = not tested or not shown; + = active, no number. Shown are actives, neighbours in structure and some others; about 5.1% of the full set was active somewhere.

SMILES	M1 antag	Hsp90 block	tolC growth inh	E coli WT exp	M1 ag	BAP1 inh
O=C(c1ccc(Cl)c(Cl)c1)N(Cc1ccco1)c1ccc(O)cc1	-0.0189	-0.6	100.0*	3.0	0.564	i
CCOc1ccc(Cc2nc3ccccc3[nH]2)cc1	/	/	/	/	/	i
COc1ccc(C2CC(=O)C3=C(C2)Nc2ncnn2C3c2ccccc2)cc1 (stereo not given)	-0.00166	91.3*	16.0	2.0	-0.866	i
CCOC(=O)C1CCCN(c2ncnc3c2cnn3-c2ccc(Cl)cc2)C1 (stereo not given)	0.974	-1.9	73.1*	-5.0	0.444	i
CCOC(=O)N1CCC(NC(=O)CSCc2nc(-c3sccc3C)oc2C)CC1	0.584	98.4*	6.2	9.0	-1.81	i
c1ccc2sc(SCc3ccc(-c4nnco4)cc3)nc2c1	-0.169	90.8*	25.7	-3.0	-0.0103	/
COc1ccc(Cc2nc(-c3ccc(-n4cccc4)cc3)no2)cc1	-1.11	-1.8	-9.6	-6.0	-1.11	i
CC(=O)N(Cc1ccco1)C1(C(=O)NC2CCCCC2)CCCCC1	2.07*	/	-1.9	1.0	0	/
Cc1cc(=O)[nH]c(SCC(=O)Nc2nc(-c3ccccc3)cs2)n1	-0.503	-3.1	69.5*	-2.0	8.25	i
CCCOc1cccc(C(=O)Nc2cc(-c3nc4ccccc4o3)ccc2C)c1	/	/	/	/	/	i
O=c1c(-c2ccc(O)cc2)coc2cc(O)ccc12	/	-0.5	/	/	/	+
COc1ccc(N2C(=O)CC(NCc3cccc(F)c3)C2=O)cc1 (stereo not given)	0.195	-4.5	-11.9	/	0.0551	i
CCn1cc(C(=O)O)c(=O)c2cc(F)c(N3CCN(C(=O)Nc4ccccc4)CC3)cc21	0.35	-3.1	100.0*	94.0*	-0.312	i
CCCOc1cccc(C(=O)Nc2cccnc2)c1	-0.0823	-1.2	0.6	-1.0	-0.755	i
CCOCC(=O)N1CCCC(C(=O)OCC)C1 (stereo not given)	0.986	3.4	-8.2	3.0	0.416	i
O=S(=O)(Cc1ccc(Cl)cc1)Nc1ccc2c(c1)OCO2	0.422	56.3*	24.1	-6.0	1.03	i
CCOC(=O)c1cc(C)n(Cc2ccccc2)c1C	0.00347	-4.1	19.4	1.0	0.0529	i
O=C1CC(N2CCN(c3ccc(O)cc3)CC2)C(=O)N1Cc1cccs1 (stereo not given)	0.604	3.7	-6.1	1.0	0	i
CC(C)C(O)(C#CCN1CCCC1)c1ccccc1 (stereo not given)	/	/	/	13.0	/	/
O=C(O)Cn1nnnc1-c1ccc(F)cc1	1.72	-10.6	-13.9	-5.0	-2.04*	i
O=C(NCC1CCCO1)C1c2ccccc2C(=O)N1C1CCCCCC1 (stereo not given)	0.212	-1.5	-2.2	10.0	9.19*	i
Cc1cccc(-c2noc(CN(C(=O)c3ccc4c(c3)OCO4)C(C)C)n2)c1	-0.536	-2.1	12.8	0.0	0.995	i
CCOc1ccc(NS(=O)(=O)c2ccc3[nH]cc(C(=O)N(CC)CC)c(=O)c3c2)cc1	-11.3*	-3.8	-7.8	0.0	23.4*	i
CC1CCCCN1C(=O)CSc1nc(C2CC2)nc2c1cnn2-c1ccccc1 (stereo not given)	-0.322	-3.4	67.2*	2.0	-0.844	/
COC(=O)c1cc2c(=O)n3ccccc3nc2n(C(C)C)c1=N	-0.293	-16.4	-2.5	/	-0.72	i
SMILES	M1 antag	Hsp90 block	tolC growth inh	E coli WT exp	M1 ag	BAP1 inh
CCn1c(SCC(=O)N2CCCc3ccccc32)nc2c(c1=O)SC(C)C2 (stereo not given)	3.25*	-2.7	15.1	/	0.444	i
CCCCCCCCC[n+]1cccc2c3ccccc3ccc21	/	/	/	70.0*	/	/
Cc1ccc2c(c1)C(c1ccccc1)N(C(=O)c1ccc(Br)o1)CC(=O)N2 (stereo not given)	0.754	-4.0	17.7	-4.0	0.577	i
O=C(Nc1nnc(-c2ccccc2Cl)o1)c1cccnc1	-0.038	-4.8	70.2*	7.0	-0.306	i
O=C(CSc1nc2ccccc2c(=O)n1CCCO)NCc1ccccc1	-0.191	-2.9	-6.6	1.0	0.0636	i
CCC(C)Nc1nc2c(c(=O)n(C)c(=O)n2C)n1Cc1cccc(C)c1 (stereo not given)	13.4*	-5.7	14.8	11.0	0.61	i
COc1ccccc1C1Nc2cccc3cccc(c23)N1	/	/	/	3.0	/	/
CCn1cc(C(=O)NCc2ccc3c(c2)OCO3)c(=O)c2cc(F)c(N3CCN(C)CC3)cc21	-1.28	4.0	100.0*	100.0*	-0.728	i
CCOC(=O)c1c(NC(=O)c2ccccc2NS(=O)(=O)c2cc([N+](=O)[O-])ccc2Cl)sc2c1CCC2	/	/	/	/	/	i
Oc1ccccc1-c1cc(-c2ccc3c(c2)OCCO3)n[nH]1	0.383	/	99.4*	24.0	-0.0207	/
CCN(CC)c1ccc2cc(C(=O)Nc3cccnc3N3CCOCC3)c(=O)oc2c1	-0.387	/	8.1	/	7.72*	/
